# From ChEMBL document CHEMBL1135588, “Divalent and trivalent alpha-ketocarboxylic acids as inhibitors of protein tyrosine phosphatases” (J Med Chem, 2002)
# pIC50: −log10 of the molar value.
# Legend:
# [1] = target: Receptor-type tyrosine-protein phosphatase F (Homo sapiens, UniProt P10586); experiment: Concentration required for 50% Inhibition of activity against Protein-tyrosine phosphatase Lar
# In short: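 Yersinia PTPase and LAR, commercial enzymes. p-NPP at 2.5 mM; 1 mM EDTA, 100 mM NaCl, 100 mM acetate pH 5.5, 10% DMSO, 25 °C. Initial rates taken from hydrolysis followed at 420 nm, 10–120 s after mixing. IC50 obtained by Dixon analysis.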
# [2] = target: T1, Tyrosine-protein phosphatase non-receptor type 1 (Homo sapiens, UniProt P18031); experiment: Concentration required for 50% Inhibition of activity against Protein Tyrosine Phosphatases 1B
# T1 sequence (P18031 whole entry): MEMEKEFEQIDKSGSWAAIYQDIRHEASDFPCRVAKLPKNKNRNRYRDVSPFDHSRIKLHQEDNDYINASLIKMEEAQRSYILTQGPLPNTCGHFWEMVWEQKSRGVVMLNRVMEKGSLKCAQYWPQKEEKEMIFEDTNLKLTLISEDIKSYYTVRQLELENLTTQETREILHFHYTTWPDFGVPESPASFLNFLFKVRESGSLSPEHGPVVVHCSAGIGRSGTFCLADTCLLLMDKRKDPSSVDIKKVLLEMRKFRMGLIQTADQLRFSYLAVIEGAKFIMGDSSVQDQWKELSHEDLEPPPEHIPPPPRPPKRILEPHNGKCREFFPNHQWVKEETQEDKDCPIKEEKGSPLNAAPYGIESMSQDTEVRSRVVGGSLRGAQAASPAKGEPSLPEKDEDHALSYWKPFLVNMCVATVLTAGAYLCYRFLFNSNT
# Chain of Receptor-type tyrosine-protein phosphatase F (P10586 whole entry): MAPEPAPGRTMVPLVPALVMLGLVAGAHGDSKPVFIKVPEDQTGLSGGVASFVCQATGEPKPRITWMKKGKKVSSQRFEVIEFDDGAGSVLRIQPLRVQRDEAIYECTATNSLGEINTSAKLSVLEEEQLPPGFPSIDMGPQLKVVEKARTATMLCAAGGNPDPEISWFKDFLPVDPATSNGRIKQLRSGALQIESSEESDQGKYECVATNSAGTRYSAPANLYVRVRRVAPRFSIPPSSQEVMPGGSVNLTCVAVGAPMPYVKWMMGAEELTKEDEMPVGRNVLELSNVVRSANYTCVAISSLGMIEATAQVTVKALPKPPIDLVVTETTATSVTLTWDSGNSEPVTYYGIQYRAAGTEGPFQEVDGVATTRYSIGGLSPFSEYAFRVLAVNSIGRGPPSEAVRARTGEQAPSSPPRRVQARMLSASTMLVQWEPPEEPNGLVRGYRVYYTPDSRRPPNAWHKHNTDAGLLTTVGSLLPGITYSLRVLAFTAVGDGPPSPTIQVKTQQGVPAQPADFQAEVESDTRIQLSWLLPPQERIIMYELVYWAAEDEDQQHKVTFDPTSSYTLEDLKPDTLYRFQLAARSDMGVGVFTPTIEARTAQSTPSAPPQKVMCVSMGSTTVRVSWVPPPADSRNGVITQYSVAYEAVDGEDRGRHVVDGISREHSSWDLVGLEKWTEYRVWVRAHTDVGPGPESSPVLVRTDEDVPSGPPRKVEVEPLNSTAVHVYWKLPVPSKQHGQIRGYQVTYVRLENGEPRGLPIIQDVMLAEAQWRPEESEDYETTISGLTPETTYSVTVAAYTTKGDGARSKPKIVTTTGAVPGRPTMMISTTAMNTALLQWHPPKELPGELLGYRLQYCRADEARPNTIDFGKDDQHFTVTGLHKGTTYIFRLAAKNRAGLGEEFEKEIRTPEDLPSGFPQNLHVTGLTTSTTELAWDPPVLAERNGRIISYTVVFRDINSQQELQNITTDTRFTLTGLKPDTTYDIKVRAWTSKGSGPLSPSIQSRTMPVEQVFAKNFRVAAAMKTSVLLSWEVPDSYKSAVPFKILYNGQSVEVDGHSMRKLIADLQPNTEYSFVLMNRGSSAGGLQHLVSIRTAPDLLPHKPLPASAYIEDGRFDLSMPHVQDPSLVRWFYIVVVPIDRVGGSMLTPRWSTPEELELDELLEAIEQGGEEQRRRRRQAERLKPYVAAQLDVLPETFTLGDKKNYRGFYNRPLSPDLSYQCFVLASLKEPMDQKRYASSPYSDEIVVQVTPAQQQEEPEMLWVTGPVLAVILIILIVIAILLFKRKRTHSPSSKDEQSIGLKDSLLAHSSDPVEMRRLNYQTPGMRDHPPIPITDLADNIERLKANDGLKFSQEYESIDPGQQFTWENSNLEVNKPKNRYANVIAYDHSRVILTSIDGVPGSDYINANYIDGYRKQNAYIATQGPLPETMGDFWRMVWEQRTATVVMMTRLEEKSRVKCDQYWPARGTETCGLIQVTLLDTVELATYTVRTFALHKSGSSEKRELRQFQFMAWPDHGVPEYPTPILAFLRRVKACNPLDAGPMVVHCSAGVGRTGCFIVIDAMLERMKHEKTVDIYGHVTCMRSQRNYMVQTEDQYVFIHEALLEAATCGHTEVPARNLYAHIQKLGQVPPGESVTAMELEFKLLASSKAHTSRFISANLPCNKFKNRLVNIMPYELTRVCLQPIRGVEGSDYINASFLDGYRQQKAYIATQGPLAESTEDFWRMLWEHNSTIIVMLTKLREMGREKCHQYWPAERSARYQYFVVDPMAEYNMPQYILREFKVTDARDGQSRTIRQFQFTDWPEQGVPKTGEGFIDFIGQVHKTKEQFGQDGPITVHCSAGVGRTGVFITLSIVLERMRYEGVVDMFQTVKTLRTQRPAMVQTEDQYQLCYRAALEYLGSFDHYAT
SMILES,pIC50 [1],pIC50 [2]
O=C(O)C(=O)c1ccc(OCc2cccc(COc3ccc(C(=O)C(=O)O)cc3)c2)cc1,3.92,4.28
O=C(O)C(=O)c1ccc(OCc2ccc(COc3ccc(C(=O)C(=O)O)cc3)cc2)cc1,3.60,5.57
O=C(O)C(=O)c1ccc(O)cc1,2.64,
O=C(O)C(=O)c1ccc(OCc2cc(COc3ccc(C(=O)C(=O)O)cc3)cc(COc3ccc(C(=O)C(=O)O)cc3)c2)cc1,4.39,4.89
O=C(O)C(=O)c1ccc(OCc2ccccc2COc2ccc(C(=O)C(=O)O)cc2)cc1,3.92,4.72
